Results published in ChEMBL document CHEMBL4819122, “Novel 4-(piperazin-1-yl)quinolin-2(1H)-one bearing thiazoles with antiproliferative activity through VEGFR-2-TK inhibition” (Bioorg Med Chem, 2021).
Activity calls are given as the source filed them. The calls are words filed in the database; no cut-off is given here.

Columns and labels:
NCI/ADR-RES = assay: Cytotoxicity against human NCl/ADR-RES assessed as growth inhibition at 10 uM by NCI protocol relative to control; format: functional; details: read-out: GI
Outline: (§1)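 Run by NCI as a single-dose screen at 10 μM across the sixty-cell-line panel, which covers nine human tumour tissue types. The read-out is percent growth inhibition of treated cells relative to untreated cells.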

SF-295 = assay: Cytotoxicity against human SF-295 assessed as growth inhibition at 10 uM by NCI protocol relative to control; format: functional; details: read-out: GI; outline: as §1
LOX IMVI = assay: Cytotoxicity against human LOX IMVI assessed as growth inhibition at 10 uM by NCI protocol relative to control; format: functional; details: read-out: GI; outline: as §1
M14 = assay: Cytotoxicity against human M14 assessed as growth inhibition at 10 uM by NCI protocol relative to control; format: functional; details: read-out: GI; outline: as §1
NCI-H23 = assay: Cytotoxicity against human NCI-H23 assessed as growth inhibition at 10 uM by NCI protocol relative to control; format: functional; details: read-out: GI; outline: as §1
DU-145 = assay: Cytotoxicity against human DU-145 assessed as growth inhibition at 10 uM by NCI protocol relative to control; format: functional; details: read-out: GI; outline: as §1
NCI-H322M = assay: Cytotoxicity against human NCI-H322M assessed as growth inhibition at 10 uM by NCI protocol relative to control; format: functional; details: read-out: GI; outline: as §1
NCI-H460 = assay: Cytotoxicity against human NCI-H460 assessed as growth inhibition at 10 uM by NCI protocol relative to control; format: functional; details: read-out: GI; outline: as §1
HOP-92 = assay: Cytotoxicity against human HOP-92 assessed as growth inhibition at 10 uM by NCI protocol relative to control; format: functional; details: read-out: GI; outline: as §1
T47D [1] = assay: Cytotoxicity against human T47D cells assessed as reduction in cell viability after 3 hrs by MTT assay
MDA-MB-435 = assay: Cytotoxicity against human MDA-MB-435 assessed as growth inhibition at 10 uM by NCI protocol relative to control; format: functional, cell-based; outline: as §1
CAKI-1 = assay: Cytotoxicity against human Caki1 assessed as growth inhibition at 10 uM by NCI protocol relative to control; format: functional; details: read-out: GI; outline: as §1
SN12C = assay: Cytotoxicity against human SN12C assessed as growth inhibition at 10 uM by NCI protocol relative to control; format: functional; details: read-out: GI
Outline: (§2)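 Run by the NCI under its standard protocol: one dose of 10 μM against a sixty-line panel from nine human tumour tissues. Result given as percent growth inhibition of treated cells relative to untreated cells.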

BT-549 = assay: Cytotoxicity against human BT-549 assessed as growth inhibition at 10 uM by NCI protocol relative to control; format: functional; details: read-out: GI; outline: as §1
U-251 = assay: Cytotoxicity against human U251 assessed as growth inhibition at 10 uM by NCI protocol relative to control; format: functional; details: read-out: GI; outline: as §2
SF-539 = assay: Cytotoxicity against human […] assessed as growth inhibition at 10 uM by NCI protocol relative to control; format: functional; details: read-out: GI; outline: as §1
MDA-MB-231 = assay: Cytotoxicity against human MDA-MB-231 assessed as growth inhibition at 10 uM by NCI protocol relative to control; format: functional; details: read-out: GI; outline: as §1
MDA-MB-468 = assay: Cytotoxicity against human MDA-MB-468 assessed as growth inhibition at 10 uM by NCI protocol relative to control; format: functional; details: read-out: GI; outline: as §1
ACHN = assay: Cytotoxicity against human ACHN assessed as growth inhibition at 10 uM by NCI protocol relative to control; format: functional; details: read-out: GI; outline: as §1
SNB-19 = assay: Cytotoxicity against human SNB-19 assessed as growth inhibition at 10 uM by NCI protocol relative to control; format: functional; details: read-out: GI; outline: as §2
CCRF-CEM = assay: Cytotoxicity against human CCRF-CEM assessed as growth inhibition at 10 uM by NCI protocol relative to control; format: functional; details: read-out: GI; outline: as §1
HCT-116 = assay: Cytotoxicity against human HCT-116 assessed as growth inhibition at 10 uM by NCI protocol relative to control; format: functional; details: read-out: GI; outline: as §1
TK-10 = assay: Cytotoxicity against human TK-10 assessed as growth inhibition at 10 uM by NCI protocol relative to control; format: functional; details: read-out: GI; outline: as §2
SW-620 = assay: Cytotoxicity against human SW-620 assessed as growth inhibition at 10 uM by NCI protocol relative to control; format: functional; details: read-out: GI; outline: as §2
EKVX = assay: Cytotoxicity against human EKVX assessed as growth inhibition at 10 uM by NCI protocol relative to control; format: functional; details: read-out: GI; outline: as §1
IGROV-1 = assay: Cytotoxicity against human IGROVI assessed as growth inhibition at 10 uM by NCI protocol relative to control; format: functional; details: read-out: GI; outline: as §1
HL-60 = assay: Cytotoxicity against human HL60 assessed as growth inhibition at 10 uM by NCI protocol relative to control; format: functional; details: read-out: GI; outline: as §1
HCC 2998 = assay: Cytotoxicity against human HCC-2998 assessed as growth inhibition at 10 uM by NCI protocol relative to control; format: functional; details: read-out: GI; outline: as §1
RPMI-8226 = assay: Cytotoxicity against human RPMI-8226 assessed as growth inhibition at 10 uM by NCI protocol relative to control; format: functional; details: read-out: GI; outline: as §1
OVCAR-8 = assay: Cytotoxicity against human OVCAR-8 assessed as growth inhibition at 10 uM by NCI protocol relative to control; format: functional; details: read-out: GI; outline: as §1
SK-OV-3 = assay: Cytotoxicity against human SK-OV-3 assessed as growth inhibition at 10 uM by NCI protocol relative to control; format: functional; details: read-out: GI; outline: as §1
T47D [2] = assay: Cytotoxicity against human T-47D assessed as growth inhibition at 10 uM by NCI protocol relative to control; format: functional; details: read-out: GI; outline: as §2
786-0 = assay: Cytotoxicity against human 786-0 assessed as growth inhibition at 10 uM by NCI protocol relative to control; format: functional; details: read-out: GI; outline: as §1
UACC-257 = assay: Cytotoxicity against human UACC-257 assessed as growth inhibition at 10 uM by NCI protocol relative to control; format: functional; details: read-out: GI; outline: as §2
MOLT-4 = assay: Cytotoxicity against human MOLT-4 assessed as growth inhibition at 10 uM by NCI protocol relative to control; format: functional; details: read-out: GI; outline: as §1
Malme-3M = assay: Cytotoxicity against human MALME-3M assessed as growth inhibition at 10 uM by NCI protocol relative to control; format: functional; details: read-out: GI; outline: as §1
SK-MEL-28 = assay: Cytotoxicity against human SK-MEL-28 assessed as growth inhibition at 10 uM by NCI protocol relative to control; format: functional; details: read-out: GI; outline: as §1
PC-3 = assay: Cytotoxicity against human PC3 assessed as growth inhibition at 10 uM by NCI protocol relative to control; format: functional; details: read-out: GI; outline: as §1
UACC-62 = assay: Cytotoxicity against human UACC-62 assessed as growth inhibition at 10 uM by NCI protocol relative to control; format: functional; details: read-out: GI; outline: as §2
A549 = assay: Cytotoxicity against human A549 assessed as growth inhibition at 10 uM by NCI protocol relative to control; format: functional; details: read-out: GI; outline: as §1
RXF 393 = assay: Cytotoxicity against human RXF 393 assessed as growth inhibition at 10 uM by NCI protocol relative to control; format: functional; details: read-out: GI; outline: as §1
Hs-578T = assay: Cytotoxicity against human HS 578T assessed as growth inhibition at 10 uM by NCI protocol relative to control; format: functional; details: read-out: GI; outline: as §1
OVCAR-4 = assay: Cytotoxicity against human OVCAR-4 assessed as growth inhibition at 10 uM by NCI protocol relative to control; format: functional; details: read-out: GI; outline: as §1
A498 = assay: Cytotoxicity against human A498 assessed as growth inhibition at 10 uM by NCI protocol relative to control; format: functional; details: read-out: GI; outline: as §1
HCT-15 = assay: Cytotoxicity against human HCT-15 assessed as growth inhibition at 10 uM by NCI protocol relative to control; format: functional; details: read-out: GI; outline: as §1
UO-31 = assay: Cytotoxicity against human UO31 assessed as growth inhibition at 10 uM by NCI protocol relative to control; format: functional; details: read-out: GI; outline: as §2
SNB-75 = assay: Cytotoxicity against human SNB-75 assessed as growth inhibition at 10 uM by NCI protocol relative to control; format: functional; details: read-out: GI; outline: as §2
K562 = assay: Cytotoxicity against human K-562 assessed as growth inhibition at 10 uM by NCI protocol relative to control; format: functional; details: read-out: GI; outline: as §1
NCI-H522 = assay: Cytotoxicity against human NCI-H522 assessed as growth inhibition at 10 uM by NCI protocol relative to control; format: functional; details: read-out: GI; outline: as §1
SR = assay: Cytotoxicity against human SR assessed as growth inhibition at 10 uM by NCI protocol relative to control; format: functional; details: read-out: GI; outline: as §2
HT-29 = assay: Cytotoxicity against human HT29 assessed as growth inhibition at 10 uM by NCI protocol relative to control; format: functional; details: read-out: GI; outline: as §1
SK-MEL-5 = assay: Cytotoxicity against human SK-MEL-5 assessed as growth inhibition at 10 uM by NCI protocol relative to control; format: functional; details: read-out: GI; outline: as §1
MCF7 = assay: Cytotoxicity against human MCF7 assessed as growth inhibition at 10 uM by NCI protocol relative to control; format: functional; details: read-out: GI; outline: as §1

COc1ccc(-c2csc(NC(=O)CN3CCN(c4cc(=O)[nH]c5ccc(F)cc45)CC3)n2)cc1
inhibition of growth at 10 µM (NCI/ADR-RES): 20.5%
inhibition of growth at 10 µM (SF-295): 17.5%
inhibition of growth at 10 µM (LOX IMVI): 20.8%
inhibition of growth at 10 µM (M14): 19.2%
inhibition of growth at 10 µM (NCI-H23): 16.6%
inhibition of growth at 10 µM (DU-145): 40%
inhibition of growth at 10 µM (NCI-H322M): 12.6%
inhibition of growth at 10 µM (NCI-H460): 12.5%
inhibition of growth at 10 µM (HOP-92): 25.4%
IC50 (T47D [1]): 16.9 µM
growth inhibition (GI) (MDA-MB-435): inactive
inhibition of growth at 10 µM (CAKI-1): 46.8%
inhibition of growth at 10 µM (SN12C): 29.1%
inhibition of growth at 10 µM (BT-549): 18.6%
inhibition of growth at 10 µM (U-251): 30.3%
inhibition of growth at 10 µM (SF-539): 30.5%
inhibition of growth at 10 µM (MDA-MB-231): 24.5%
inhibition of growth at 10 µM (MDA-MB-468): 32%
inhibition of growth at 10 µM (ACHN): 27.7%
inhibition of growth at 10 µM (SNB-19): 15.3%
inhibition of growth at 10 µM (CCRF-CEM): 29.8%
inhibition of growth at 10 µM (HCT-116): 15.9%
inhibition of growth at 10 µM (TK-10): 31.8%
inhibition of growth at 10 µM (SW-620): 34.6%
inhibition of growth at 10 µM (EKVX): 24.9%
inhibition of growth at 10 µM (IGROV-1): 45.6%
inhibition of growth at 10 µM (HL-60): 23.5%
inhibition of growth at 10 µM (HCC 2998): 15.8%
inhibition of growth at 10 µM (RPMI-8226): 40.9%
inhibition of growth at 10 µM (OVCAR-8): 17.2%
inhibition of growth at 10 µM (SK-OV-3): 10.4%
inhibition of growth at 10 µM (T47D [2]): 69.2%
inhibition of growth at 10 µM (786-0): 19.3%
inhibition of growth at 10 µM (UACC-257): 14.5%
inhibition of growth at 10 µM (MOLT-4): 46.7%
inhibition of growth at 10 µM (Malme-3M): 33.6%
inhibition of growth at 10 µM (SK-MEL-28): 13.7%
inhibition of growth at 10 µM (PC-3): 35.8%
inhibition of growth at 10 µM (UACC-62): 28.1%
inhibition of growth at 10 µM (A549): 29.5%
inhibition of growth at 10 µM (RXF 393): 20.3%
inhibition of growth at 10 µM (Hs-578T): 32.9%
inhibition of growth at 10 µM (OVCAR-4): 25.1%
inhibition of growth at 10 µM (A498): 49.9%
inhibition of growth at 10 µM (HCT-15): 26.6%
inhibition of growth at 10 µM (UO-31): 24.9%
inhibition of growth at 10 µM (SNB-75): 23.9%
inhibition of growth at 10 µM (K562): 30.1%
inhibition of growth at 10 µM (NCI-H522): 21.6%
inhibition of growth at 10 µM (SR): 34.7%
inhibition of growth at 10 µM (HT-29): 22.1%
inhibition of growth at 10 µM (SK-MEL-5): 25.4%
inhibition of growth at 10 µM (MCF7): 28.4%
